The values that follow come from ChEMBL document CHEMBL4513216, “Probing the Open Global Health Chemical Diversity Library for Multistage-Active Starting Points for Next-Generation Antimalarials” (ACS Infect Dis, 2020).

Structures are written as SMILES.

A short description of this data set: Toxicity liver stage against HepG2, at 10uM. Format: cell-based. The note with it: human, HepG2-A16-CD81EGFP cells; read-out: INHIBITION
Details: test concentration 10 uM, cell line HepG2-A16-CD81EGFP. The gist of the method:
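Uninfected HepG2-A16-CD81EGFP cells, 3 × 10^3 per well, 1536-well, plated on prespotted compound at 10 μM final, parasite-free screening media added to match infected plates; puromycin 10 μM positive, DMSO 0.5% negative; run in parallel with 48 h PbLuc assay at 37 °C, 5% CO2; viability by CellTiter-Glo luminescence, normalized to controls.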

With `Cc1c(C(C)NCc2cnn(C)c2)cnn1-c1ccccc1` (stereo unspecified), the cytotoxicity at 10 µM was -5.78%.
With `COC(=O)c1sccc1S(=O)(=O)N1CCC(Oc2cccnn2)CC1`, the cytotoxicity at 10 µM is -4.82%.
Take `CNC(=O)c1cccc(Nc2cnn(C)c2)c1`: the cytotoxicity at 10 µM stood at 6.77%.
Next, `CS(=O)(=O)NCc1ncn2c1CN(C(=O)C1CCCCC1)CCC2`: -71.2%; `O=C(N1CCCC1)N1C[C@@H]2CC[C@H]1CN(Cc1ccncc1)C2`: 4.63%; `CCn1cc(S(=O)(=O)NC2CCCN(CCCc3ccccc3)C2)cn1` (stereo unspecified): 8.08%.
On to `CC1(C(=O)Nc2ccc(F)c(-n3cccc3)c2)CCOCC1`, for which the cytotoxicity at 10 µM is -0.0972%.
Regarding `O=C([C@H]1C[C@H]2OCC[C@H]2N(C(=O)c2ccncc2)C1)N1CCCC1`, the cytotoxicity at 10 µM worked out at 4.76%.
As to `Cc1c(Cl)cc(C(=O)N(CCO)Cc2nccn2C)cc1Cl`, the cytotoxicity at 10 µM was 2.66%.
In the case of `Cn1ccnc1CN1CCC(CCC(=O)Nc2ccccc2Cl)CC1`, the cytotoxicity at 10 µM is -3.73%.
As for `CCOCc1ccc(NC(=O)N2CCOC3(CCC3)C2)cc1`, the cytotoxicity at 10 µM was found to be 4.29%.
Take `COc1ccc2cc(CNCc3c(C)nn(C)c3N(C)C)ccc2c1`: the cytotoxicity at 10 µM was -20.4%.
With `COc1cccc(OC2CN(C(=O)C3CCCN(C(=O)N(C)C)C3)C2)c1` (stereo unspecified), the cytotoxicity at 10 µM is 0.754%.
In the case of `Cc1nn(C)c(N(C)C)c1CNCc1cccnc1N1CCOCC1`, the cytotoxicity at 10 µM was -141%.
On to `N#Cc1ccccc1CN1CCCC(c2nccn2CC2CCC2)C1` (stereo unspecified), for which the cytotoxicity at 10 µM was -5.06%.
On to `Cc1cc(C2CCCN2C(=O)CN2C(=O)OC(C)(C)C2=O)on1` (stereo unspecified), for which the cytotoxicity at 10 µM was -14.1%.
Turning to `Cc1cccc(C2(C(=O)NS(=O)(=O)c3cnn(C)c3)CCCC2)c1`, the cytotoxicity at 10 µM is -3.62%.
As for `CC(O)CN1CCC(CN(C)Cc2cc(C#N)ccc2F)CC1` (stereo unspecified), the cytotoxicity at 10 µM turned out to be 2.05%.
With `CSCCCN1CC[C@@H](NC(=O)c2cnccn2)[C@H](O)C1`, the cytotoxicity at 10 µM was -14.6%.
For the compound `CSc1nnc(CC2CCN(C(=O)COc3cccnc3)CC2)n1C`, the cytotoxicity at 10 µM is -45.9%.
To `CCN(Cc1ccccc1)c1ncnc2c(C)nn(CC)c12` belongs -2.48%; to `CC(=O)c1c(F)cccc1N1CCC(NS(=O)(=O)c2ccccc2)CC1`, 53.4%; to `CC(C)n1cc(C(=O)NCCCc2csc(N)n2)cn1`, -4.36%.
To `c1ccc(-n2cncn2)c(CNCCn2cccn2)c1` belongs -4.29%; to `CCOCCNC(=O)CCC1CCCO1` (stereo unspecified), -122%; to `Cc1nnnn1-c1cc(NCc2cccc(C#N)c2)ccc1F`, 7.09%.
In the case of `COc1ccc(C(=O)NCc2ccc(C(=O)O)o2)cc1`, the cytotoxicity at 10 µM was -0.806%.
To `Cc1nn(Cc2ccc(F)cc2)c2[nH]nc(N)c12` belongs 1.11%.
As to `O=C(NCc1cccs1)[C@H]1CC[C@@H]2[C@@H](CCN2Cc2ccoc2)O1`, the cytotoxicity at 10 µM was -0.317%.
Next, `Cc1cccc(C)c1OC1CN(Cc2cnc(-c3ccco3)nc2)C1`: 6.17%.
`Cc1ccc2[nH]c(CN(C)c3cc(CCN)nc(C)n3)nc2c1`: the cytotoxicity at 10 µM amounted to 0%.
For the compound `O=C(c1cnc2c(cnn2C2CCCC2)c1)N1CCN(CCO)CC1`, the cytotoxicity at 10 µM was -17.2%.
Take `O=c1cc(CN2CCCC2)nc2n1CCCN(CC1CCOCC1)C2`: the cytotoxicity at 10 µM is 9.97%.
As to `c1cncc(CN2CCCC3(COCCN(c4nccs4)C3)C2)c1` (stereo unspecified), the cytotoxicity at 10 µM is -80.4%.
To `CN(Cc1ccco1)C1CCC12CCN(C(=O)c1ccnnc1)CC2` (stereo unspecified) belongs 0.081%.
As to `CC(C)(O)CN1CCN(C(=O)c2cccc3cccnc23)CC1`, the cytotoxicity at 10 µM is -10.7%.
Next, `CC(=O)c1ccc(OCC(=O)c2cccn2C)cc1`: 27.6%.
To `O=C(C1CC1)N1C[C@H]2CCCN(S(=O)(=O)c3ccc4c(c3)CCC4)[C@H]2C1` belongs 8.52%; to `Cc1nc2ccccc2c(=O)n1CCC(=O)N1CCCCCC1`, -6.57%; to `CC(Cn1cccn1)NC(=O)N(C)Cc1ccc(C(N)=O)cc1` (stereo unspecified), 3.37%.
For `NC(=O)c1csc(N2C[C@@H](CN3CCCCC3)[C@@H](CO)C2)n1`, the cytotoxicity at 10 µM is -1.39%.
In the case of `COc1ccc(CNC(=O)N(Cc2ccc(F)cc2F)C2CC2)cn1`, the cytotoxicity at 10 µM is -6.67%.
On to `Cc1noc(C)c1CN(C)C(=O)c1n[nH]c(N)c1-c1ccccc1`, for which the cytotoxicity at 10 µM was -7.46%.
For the compound `O=C(CNCCn1cccn1)NCC1(c2ccccc2)CCCC1`, the cytotoxicity at 10 µM is -5.92%.
On to `Cc1cc(NC(=O)CN2CCc3c(nc(C(C)C)n3C)C2)n(C)n1`, for which the cytotoxicity at 10 µM was -4.94%.
Regarding `Cc1ccccc1CN1CCN(C(=O)c2cnc(C3CC3)[nH]c2=O)CC1`, the cytotoxicity at 10 µM came to 2.25%.
For `CCC(CNC1CCN(C(C)=O)CC1)Oc1ccccc1Cl` (stereo unspecified), the cytotoxicity at 10 µM was -13.4%.
Turning to `CCC(CC)c1cc(C(=O)N2CCCC(n3cncn3)C2)on1` (stereo unspecified), the cytotoxicity at 10 µM is -13.1%.
As for `COCCN1CCc2c(CNC(=O)c3nccn3C)cncc2C1`, the cytotoxicity at 10 µM is -107%.
Take `Cc1cccnc1NC(=O)C1CCN(C(=O)C(C)C)CC1`: the cytotoxicity at 10 µM stood at 6.7%.
To `Fc1cccnc1O[C@H]1CN(Cc2ccoc2)[C@@H]2CCCO[C@H]12` belongs -0.908%; to `Cc1ccc2nc(CN3CCCCC3C(=O)N3CCOCC3)cn2c1` (stereo unspecified), 3.13%.
To `Cn1cccc1C(=O)N1CCC2(CC1)c1nc[nH]c1CCN2S(C)(=O)=O` belongs -0.359%.
As for `Cc1ncsc1C(=O)N(C)Cc1cccnc1`, the cytotoxicity at 10 µM is -5.57%.
Regarding `Cc1ccccc1-c1noc(CN2CC(n3cccn3)C2)n1`, the cytotoxicity at 10 µM was -4.21%.
In the case of `O=S1(=O)NC(c2ccnc(N3CCCC3)n2)=Nc2ccccc21`, the cytotoxicity at 10 µM stood at 12.8%.
Consider `CC(C)c1nccc(C2CC(=O)Nc3n[nH]c(C4CCC4)c32)n1` (stereo unspecified), for which the cytotoxicity at 10 µM is -14.6%.
`CNS(=O)(=O)CC1CCCN1c1ccc(Cl)cn1` (stereo unspecified): the cytotoxicity at 10 µM stood at 7.6%.
On to `CNc1cncc(C2CCCN2c2cc(C)ncn2)n1` (stereo unspecified), for which the cytotoxicity at 10 µM is -23.3%.
Consider `CC(C)n1cnc2c(N3CCCC3)nc(C3CCNCC3)cc21`, for which the cytotoxicity at 10 µM is -3.03%.
`CS(=O)(=O)c1ccc(CNC[C@H]2COCc3nc4cccnc4n32)cc1`: the cytotoxicity at 10 µM is -0.505%.
Regarding `COCCOCC(=O)Nc1ccc(C)cc1Br`, the cytotoxicity at 10 µM is -6.99%.
Next, `c1ccc(-c2noc(CCCN3CCCC3Cn3cccn3)n2)cc1` (stereo unspecified): -13%; `Cc1nc(CN2C(=O)C[C@@H]3[C@@H]2CCN3S(=O)(=O)C2CC2)cs1`: -124%; `COc1ccc(NC(=O)CCC2CCCN(S(=O)(=O)C3CC3)C2)cc1Cl` (stereo unspecified): 11.3%.
Turning to `COc1ccc(C2=NOC(CO)C2)cc1` (stereo unspecified), the cytotoxicity at 10 µM was 11.2%.
In the case of `CCC1CN(C(=O)c2cnc(-c3ccccc3)s2)CCO1` (stereo unspecified), the cytotoxicity at 10 µM is -2.63%.
Next, `CCOc1cccc(C(C)NCc2ccc(OC)c(OC)c2OC)c1` (stereo unspecified): 29.4%; `CCN1C(=O)C2(CCOCC2)c2cc(NC(=O)COC)ccc21`: -0.82%; `c1ccc2sc(N3CCCN(c4ncnc5c4CCNC5)CC3)nc2c1`: 31.2%.
To `CC(=O)NCc1cc2n(n1)CCN(Cc1cc(-c3ccccc3)no1)C2` belongs 7.12%.
To `O=C(O)C1(Cc2cc(-c3ccc(F)cc3)no2)CCOCC1` belongs -20.8%; to `O=C(NCCc1nc2ccccc2s1)c1coc(CN2CCOCC2)c1`, -5.69%.
On to `CC(c1ccco1)N(C)Cc1nc2c(cnn2C)c(=O)[nH]1` (stereo unspecified), for which the cytotoxicity at 10 µM was -3.29%.
For the compound `CC(CN1CCOCC1)NC(=O)N1CCCC1` (stereo unspecified), the cytotoxicity at 10 µM amounted to 0.651%.
`CC(C)NC(=O)N1CCC2(CC(=O)N(c3ccccc3)C2)C1` (stereo unspecified): the cytotoxicity at 10 µM is -2.59%.
Next, `O=C(NC1CC1)N1CCn2c(Cn3cccn3)cnc2C1`: -72.8%; `CCOC(=O)N1[C@@H](c2ccco2)[C@@H](CO)C[C@]12CCCCNC2=O`: 0.644%.
`N#Cc1ccc(F)c(CN2CCCC2Cn2cncn2)c1` (stereo unspecified): the cytotoxicity at 10 µM was 8.21%.
Consider `CCc1nc(C)ncc1C(=O)N1CCOC(c2nc(C)n[nH]2)C1` (stereo unspecified), for which the cytotoxicity at 10 µM was -7.88%.
Turning to `Cn1cc(Cl)c(C(=O)N2CCCN(C3Cc4ccccc4C3)CC2)n1`, the cytotoxicity at 10 µM was -4.86%.
Regarding `CNC(=O)C(C)(C)NC(=O)c1cc(COc2cccc(C(C)=O)c2)[nH]n1`, the cytotoxicity at 10 µM was 3.69%.
To `Cc1cc(C(=O)N[C@@H]2CCNC[C@H]2O)ccc1Cl` belongs -18.4%; to `CCS(=O)(=O)N1CCO[C@H]2[C@H](OCC3CCCC3)CC[C@@H]21`, -9.6%; to `CC[C@H](C)[C@H](N)C(=O)N1CC(=O)c2sc(NC3CCCCC3)nc2C1`, -13.7%.
For `O=S(=O)(Cc1ccccc1)NCC1CCCN(Cc2cccs2)C1` (stereo unspecified), the cytotoxicity at 10 µM is 3.3%.
As to `CCS(=O)(=O)N1Cc2cncn2CC(C(=O)NCC2CC2)C1` (stereo unspecified), the cytotoxicity at 10 µM was -97.6%.
As for `O=C(CO)N1CCC(F)(F)C2(CCN(c3ccccc3)C2)C1` (stereo unspecified), the cytotoxicity at 10 µM is 13.8%.
On to `N#Cc1ccsc1N1CCC(Sc2ccncc2)C1=O` (stereo unspecified), for which the cytotoxicity at 10 µM is -15.7%.
With `Cc1cc(C)n(C2CCN(c3ncnc4c3CCC4)C2)n1` (stereo unspecified), the cytotoxicity at 10 µM came to 23.6%.
Next, `CN(C)C1CCCN(C(=O)NCCNC(=O)C2CCCCC2)C1` (stereo unspecified): -1.69%; `O=C(c1cncc(F)c1)N1CCC(c2ncc[nH]2)CC1`: -1.39%.
With `COc1ccc(OC)c(-n2cnnc2CCN)c1`, the cytotoxicity at 10 µM is 9.83%.
For `O=S(=O)(CCSc1nccn1C1CC1)c1ccccc1`, the cytotoxicity at 10 µM is -4.63%.
For `O=C(Nc1cccnc1)[C@H]1C[C@H]2CN(C(=O)NC3CCCC3)C[C@@H]1O2`, the cytotoxicity at 10 µM came to 2.96%.
Next, `CCOCCNC(=O)[C@@H]1CCCN1c1nccc(Nc2ccccc2)n1`: 2.66%.
